pIC50: −log10 of the molar value. Converted amounts (≈) assume the structure as drawn.
Key:
[1] = tested on: Plasmodium berghei; assay: Antimalarial activity against chloroquine-susceptible Plasmodium berghei ANKA assessed as inhibition of trophozoite extract-mediated mouse hemoglobin hydrolysis at 10 mM after 18 hrs by SDS-PAGE; assay type: functional
Outline: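 Trophozoite extract came from P. berghei-infected mouse blood at 30–50% parasitemia: RBCs percoll-purified (80–70%), saponin-lysed, then freeze–thawed three times. Substrate was native haemoglobin from uninfected mouse erythrocytes lysed in water. The mix held GSH and acetate buffer (0.2 M, pH 5.4). Compound was added in DMSO and incubated 37 °C, 18 h. Reactions were stopped with reduced sample buffer.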

[2] = Inhibition of beta-hematin formation assessed as inhibition of […] polymerization at […] after 48 hrs; assay type: functional
Outline: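 Hemin chloride (50 µL, 4 mM in DMSO) was mixed in triplicate with compound in DMSO; water or DMSO served as controls. Reaction was started with acetate buffer (0.2 M, pH 4.4) and run 37 °C for 48 h. The pellet was DMSO-washed twice, dissolved in 0.2 N NaOH, diluted 1:2 in 0.1 N NaOH, and read at 405 nm as % inhibition of FP polymerization.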

[3] = tested on: Plasmodium berghei; assay: Antimalarial activity against chloroquine-susceptible Plasmodium berghei ANKA infected in Balb-C mouse assessed as inhibition parasitemia at 20 mg/kg, ip qd for 4 days […]; assay type: functional; details: 96 h, route intraperitoneal
Outline: (§1)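 Balb-C mice (18–23 g, n = 6) were infected iv in the caudal vein with 10⁶ P. berghei ANKA-infected RBCs. Dosing started 2 h post-infection: 20 mg/kg ip once daily for 4 days, DMSO stock diluted in Saline-Tween 20 (2%). Chloroquine 25 mg/kg served as positive control; untreated mice were controls. Parasitemia was read on day 4 from Giemsa smears, and survival days were recorded.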

[4] = tested on: Plasmodium berghei; assay: Antimalarial activity against chloroquine-susceptible Plasmodium berghei ANKA infected in Balb-C mouse; assay type: functional, organism-based; outline: as §1
[5] = tested on: NCI-H460; assay: Cytotoxicity against human H460 cells assessed as growth inhibition after 48 hrs by sulforhodamine B assay; assay type: functional; details: NCI-H460, 48 h
Outline: (§2)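 Cells were exposed to serial compound dilutions in 96-well plates for 48 h at 37 °C alongside solvent controls. Growth was read colorimetrically by sulforhodamine B. GI50 is the concentration giving a 50% reduction in absorbance versus solvent-treated controls, derived by linear regression.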

[6] = tested on: Mycobacterium tuberculosis; assay: Antimycobacterial activity against Mycobacterium tuberculosis H37Rv after 5 days by tetrazolium microplate assay; assay type: functional; details: 120 h
Outline: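 Tetrazolium microplate assay run in 7H9GC broth. DMSO stocks (4 mg/mL) were diluted to final 0.4–25 µg/mL. Isoniazid (0.125–32 µg/mL) and rifampin (0.063–16 µg/mL) were positive controls; inoculum-only and DMSO controls were included. Plates were incubated 5 days at 37 °C, then an MTT-Tween 80 mix was added and incubation continued 24 h at 37 °C. Run in triplicate. MIC = lowest concentration preventing the yellow-to-purple colour change.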

[7] = Cytotoxicity against mouse 3T3 cells assessed as growth inhibition after 48 hrs by sulforhodamine B assay; assay type: cell-based; details: NIH3T3 cells; outline: as §2
[8] = Cytotoxicity against african green monkey Vero cells assessed as growth inhibition after 48 hrs by sulforhodamine B assay; assay type: cell-based; details: chlorocebus sabaeus; outline: as §2
[9] = tested on: DU-145; assay: Cytotoxicity against human DU145 cells assessed as growth inhibition after 48 hrs by sulforhodamine B assay; assay type: functional; details: DU-145, 48 h; outline: as §2
[10] = tested on: MCF7; assay: Cytotoxicity against human MCF7 cells assessed as growth inhibition after 48 hrs by sulforhodamine B assay; assay type: functional; details: MCF7, 48 h; outline: as §2
[11] = tested on: M14; assay: Cytotoxicity against human M14 cells assessed as growth inhibition after 48 hrs by sulforhodamine B assay; assay type: functional; details: M14, 48 h; outline: as §2
[12] = tested on: HT-29; assay: Cytotoxicity against human HT-29 cells assessed as growth inhibition after 48 hrs by sulforhodamine B assay; assay type: functional; details: HT-29, 48 h; outline: as §2
[13] = tested on: K562; assay: Cytotoxicity against human K562 cells assessed as growth inhibition after 48 hrs by sulforhodamine B assay; assay type: functional; details: K562, 48 h; outline: as §2
[14] = tested on: Plasmodium berghei; assay: Antimalarial activity against chloroquine-susceptible Plasmodium berghei ANKA infected in Balb-C mouse assessed as mouse survival days at 20 mg/kg, ip qd for 4 days […] relative to untreated control; assay type: functional; details: route intraperitoneal

Structure (SMILES): O=C(NNC(=O)c1ccc2[nH]c(-c3ccc([N+](=O)[O-])o3)nc2c1)c1ccccc1
- inhibition at 10000 µM [1]: 0%
- inhibition [2]: 79.2%
- inhibition in vivo at 20 mg/kg [3]: 10.1%
- pIC50 [4]: 4.96
- GI50 [5]: 62.5 mg/L (≈ 160 µM)
- MIC [6]: 12.5 mg/L (≈ 31.9 µM)
- GI50 at 48 h [7]: 31.2 mg/L (≈ 79.9 µM)
- GI50 at 48 h [8]: 31.2 mg/L (≈ 79.9 µM)
- GI50 [9]: 15.6 mg/L (≈ 39.9 µM)
- GI50 [10]: 62.5 mg/L (≈ 160 µM)
- GI50 [11]: 15.6 mg/L (≈ 39.9 µM)
- GI50 [12]: 31.2 mg/L (≈ 79.9 µM)
- GI50 [13]: 15.6 mg/L (≈ 39.9 µM)
- Survival [14]: 13.6 days

Structure (SMILES): COc1cc(C(=O)NNC(=O)c2ccc3[nH]c(-c4ccc([N+](=O)[O-])o4)nc3c2)cc(OC)c1OC
- inhibition at 10000 µM [1]: 0%
- inhibition [2]: 69.4%
- inhibition in vivo at 20 mg/kg [3]: 9.4%
- pIC50 [4]: 4.84
- GI50 [5]: 31.2 mg/L (≈ 64.9 µM)
- MIC [6]: > 25 mg/L
- GI50 at 48 h [7]: 31.2 mg/L (≈ 64.9 µM)
- GI50 at 48 h [8]: 31.2 mg/L (≈ 64.9 µM)
- GI50 [9]: 15.6 mg/L (≈ 32.5 µM)
- GI50 [10]: 31.2 mg/L (≈ 64.9 µM)
- GI50 [11]: 15.6 mg/L (≈ 32.5 µM)
- GI50 [12]: 31.2 mg/L (≈ 64.9 µM)
- GI50 [13]: 31.2 mg/L (≈ 64.9 µM)
- Survival [14]: 12.2 days

Structure (SMILES): COc1cccc(C(=O)NNC(=O)c2ccc3[nH]c(-c4ccc([N+](=O)[O-])o4)nc3c2)c1
- inhibition at 10000 µM [1]: 2.82%
- inhibition [2]: 72.4%
- inhibition in vivo at 20 mg/kg [3]: 5.98%
- pIC50 [4]: 4.88
- GI50 [5]: 62.5 mg/L (≈ 148 µM)
- MIC [6]: 25 mg/L (≈ 59.3 µM)
- GI50 at 48 h [7]: 15.6 mg/L (≈ 37.1 µM)
- GI50 at 48 h [8]: 31.2 mg/L (≈ 74.2 µM)
- GI50 [9]: 15.6 mg/L (≈ 37.1 µM)
- GI50 [10]: 15.6 mg/L (≈ 37.1 µM)
- GI50 [11]: 7.81 mg/L (≈ 18.5 µM)
- GI50 [12]: 31.2 mg/L (≈ 74.2 µM)
- GI50 [13]: 15.6 mg/L (≈ 37.1 µM)
- Survival [14]: 11.8 days

Structure (SMILES): O=C(NNC(=O)c1cc2ccccc2cc1O)c1ccc2[nH]c(-c3ccc([N+](=O)[O-])s3)nc2c1
- inhibition at 10000 µM [1]: 14.1%
- inhibition [2]: 75.8%
- inhibition in vivo at 20 mg/kg [3]: 1.8%
- pIC50 [4]: 4.95
- GI50 [5]: 62.5 mg/L (≈ 132 µM)
- MIC [6]: > 25 mg/L
- GI50 at 48 h [7]: 31.2 mg/L (≈ 66 µM)
- GI50 at 48 h [8]: 31.2 mg/L (≈ 66 µM)
- GI50 [9]: 62.5 mg/L (≈ 132 µM)
- GI50 [10]: 62.5 mg/L (≈ 132 µM)
- GI50 [11]: 62.5 mg/L (≈ 132 µM)
- GI50 [12]: 62.5 mg/L (≈ 132 µM)
- GI50 [13]: 31.2 mg/L (≈ 66 µM)
- Survival [14]: 18.8 days

Structure (SMILES): O=C(O)c1ccc2[nH]c(-c3ccc([N+](=O)[O-])o3)nc2c1
- inhibition at 10000 µM [1]: 0%
- inhibition [2]: 95.4%
- inhibition in vivo at 20 mg/kg [3]: 4.02%
- pIC50 [4]: 5.07
- GI50 [5]: 125 mg/L (≈ 458 µM)
- MIC [6]: > 25 mg/L
- GI50 at 48 h [7]: 62.5 mg/L (≈ 229 µM)
- GI50 at 48 h [8]: > 250 mg/L
- GI50 [9]: 125 mg/L (≈ 458 µM)
- GI50 [10]: > 250 mg/L
- GI50 [11]: 250 mg/L (≈ 915 µM)
- GI50 [12]: 250 mg/L (≈ 915 µM)
- GI50 [13]: 250 mg/L (≈ 915 µM)
- Survival [14]: 17 days

Structure (SMILES): O=C(NNC(=O)c1ccc2[nH]c(-c3ccc([N+](=O)[O-])o3)nc2c1)c1cccc(Oc2ccccc2)c1
- inhibition [2]: 84.6%
- inhibition in vivo at 20 mg/kg [3]: 12.9%
- pIC50 [4]: 4.85
- GI50 [5]: > 7.8 mg/L
- MIC [6]: > 25 mg/L
- GI50 at 48 h [7]: > 7.8 mg/L
- GI50 at 48 h [8]: > 7.8 mg/L
- GI50 [9]: > 7.8 mg/L
- GI50 [10]: > 7.8 mg/L
- GI50 [11]: > 7.8 mg/L
- GI50 [12]: > 7.8 mg/L
- GI50 [13]: > 7.8 mg/L
- Survival [14]: 10.6 days

Structure (SMILES): O=CNNC(=O)c1ccc2[nH]c(-c3ccc([N+](=O)[O-])o3)nc2c1
- inhibition at 10000 µM [1]: 24.2%
- inhibition [2]: 94%
- inhibition in vivo at 20 mg/kg [3]: 25.8%
- pIC50 [4]: 5.06
- GI50 [5]: 31.2 mg/L (≈ 99.1 µM)
- MIC [6]: > 25 mg/L
- GI50 at 48 h [7]: 62.5 mg/L (≈ 198 µM)
- GI50 at 48 h [8]: 62.5 mg/L (≈ 198 µM)
- GI50 [9]: 15.6 mg/L (≈ 49.6 µM)
- GI50 [10]: 62.5 mg/L (≈ 198 µM)
- GI50 [11]: 31.2 mg/L (≈ 99.1 µM)
- GI50 [12]: 62.5 mg/L (≈ 198 µM)
- GI50 [13]: 31.2 mg/L (≈ 99.1 µM)
- Survival [14]: 8.2 days

Structure (SMILES): COc1cccc(C(=O)NNC(=O)c2ccc3[nH]c(-c4ccc([N+](=O)[O-])s4)nc3c2)c1
- inhibition at 10000 µM [1]: 13.4%
- inhibition [2]: 61.6%
- inhibition in vivo at 20 mg/kg [3]: 24.8%
- pIC50 [4]: 4.61
- GI50 [5]: 62.5 mg/L (≈ 143 µM)
- MIC [6]: > 25 mg/L
- GI50 at 48 h [7]: 15.6 mg/L (≈ 35.7 µM)
- GI50 at 48 h [8]: > 250 mg/L
- GI50 [9]: 62.5 mg/L (≈ 143 µM)
- GI50 [10]: 15.6 mg/L (≈ 35.7 µM)
- GI50 [11]: 15.6 mg/L (≈ 35.7 µM)
- GI50 [12]: 31.2 mg/L (≈ 71.4 µM)
- GI50 [13]: 15.6 mg/L (≈ 35.7 µM)
- Survival [14]: 10.6 days

Structure (SMILES): COc1ccc(C(=O)NNC(=O)c2ccc3[nH]c(-c4ccc([N+](=O)[O-])o4)nc3c2)cc1OC
- inhibition at 10000 µM [1]: 34.5%
- inhibition [2]: 94.8%
- inhibition in vivo at 20 mg/kg [3]: 4.8%
- pIC50 [4]: 5.06
- GI50 [5]: 15.6 mg/L (≈ 34.6 µM)
- MIC [6]: > 25 mg/L
- GI50 at 48 h [7]: 31.2 mg/L (≈ 69.2 µM)
- GI50 at 48 h [8]: 62.5 mg/L (≈ 138 µM)
- GI50 [9]: 15.6 mg/L (≈ 34.6 µM)
- GI50 [10]: 31.2 mg/L (≈ 69.2 µM)
- GI50 [11]: 15.6 mg/L (≈ 34.6 µM)
- GI50 [12]: 15.6 mg/L (≈ 34.6 µM)
- GI50 [13]: 15.6 mg/L (≈ 34.6 µM)
- Survival [14]: 12.2 days

Structure (SMILES): COc1cc(C(=O)NNC(=O)c2ccc3[nH]c(-c4ccc([N+](=O)[O-])s4)nc3c2)cc(OC)c1OC
- inhibition [2]: 92.4%
- inhibition in vivo at 20 mg/kg [3]: 9.36%
- pIC50 [4]: 5.02
- GI50 [5]: 62.5 mg/L (≈ 126 µM)
- MIC [6]: > 25 mg/L
- GI50 at 48 h [7]: 31.2 mg/L (≈ 62.8 µM)
- GI50 at 48 h [8]: 31.2 mg/L (≈ 62.8 µM)
- GI50 [9]: 62.5 mg/L (≈ 126 µM)
- GI50 [10]: 31.2 mg/L (≈ 62.8 µM)
- GI50 [11]: 62.5 mg/L (≈ 126 µM)
- GI50 [12]: 62.5 mg/L (≈ 126 µM)
- GI50 [13]: 31.2 mg/L (≈ 62.8 µM)
- Survival [14]: 10 days
